Reference: ChEMBL document CHEMBL1141335, “Epicoccamides B-D, glycosylated tetramic acid derivatives from an Epicoccum sp. associated with the tree fungus Pholiota squarrosa” (J Nat Prod, 2007)
Active and inactive are the calls of the source. The calls are words filed in the database; no cut-off is given here.

Key:
K562 = test: Antiproliferative activity against human K562 cells; assay type: functional
HeLa = test: Cytotoxicity against human HeLa cells; assay type: functional; details: for CC50: Homo sapiens, HeLa
Procedure, shortened: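 HeLa Ohio cells grown 2 days to confluent monolayers, then growth medium replaced with nine 2-fold compound dilutions in test medium. Incubated 72 h at 37 °C, 5% CO2. Cells fixed, washed and stained, with OD read at 660 nm. Viability taken as % of six untreated controls. CC50 calculated from the mean dose–response curve of two assays.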

[1] = Antiproliferative activity against mouse L929 cells; assay type: cell-based
[2] = tested on: Remotididymella destructiva; test: Induction of morphogenesis in Phoma destructiva at 1.7 mM; assay type: functional, organism-based
Procedure, shortened: (§1)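 Phoma destructiva vegetative mycelium grown on malt agar plates (malt extract, glucose, yeast extract, (NH4)2SO4, pH 6.0), set up like an agar-well diffusion assay. 50 µL of purified metabolite placed in 9 mm agar wells. Plates incubated for three days, then scored visually for changes in pigment and aerial mycelium formation.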

[3] = tested on: Remotididymella destructiva; test: Induction of pigment formation in Phoma destructiva at 1.7 mM; assay type: functional, organism-based; procedure, shortened: as §1

GI50 (K562) [µM]	SMILES	CC10 (HeLa) [µM]	CC50 (HeLa) [µM]	GI50 [1] [µM]	Activity [2]	Activity [3]
> 90	CC(CCCCCCCCCCCCCCO[C@@H]1O[C@H](CO)[C@@H](O)[C@H](O)[C@@H]1O)C(=O)C1=C(O)N(C)C(C)C1=O (stereo partly drawn)	51.3	> 90	> 90		
33.7	CC(=O)OC[C@H]1O[C@@H](OCCCCCCCCCCCCCCC(C)C(=O)C2=C(O)N(C)C(C)C2=O)[C@@H](O)[C@@H](O)[C@@H]1O (stereo partly drawn) [EPICOCCAMIDE C]	13.6	29	57.2		
33.3	CC(CCCCCCCCCCCCCCCCO[C@@H]1O[C@H](CO)[C@@H](O)[C@H](O)[C@@H]1O)C(=O)C1=C(O)N(C)C(C)C1=O (stereo partly drawn) [EPICOCCAMIDE D]	11.6	17	50.5	Active	Active
52.7	CC(=O)O[C@@H]1[C@H](O)[C@H](OCCCCCCCCCCCCCCC(C)C(=O)C2=C(O)N(C)C(C)C2=O)O[C@H](CO)[C@H]1O (stereo partly drawn)	26.2	44.2	71.1		
